Data published in ChEMBL document CHEMBL1126564, “Synthesis and antimicrobial evaluation of a series of 7-[3-amino (or aminomethyl)-4-aryl (or cyclopropyl)-1-pyrrolidinyl]-4-quinolone- and -1,8-naphthyridone-3-carboxylic acids” (1993).
Values after ≈ are worked out from the molar mass of the structure shown.

Legend:
Type in all cases: functional
[1] = system: Enterococcus faecalis; test: Minimum inhibitory concentration against […] MGH-2
Procedure, shortened: (§1)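 Standard microdilution method against a panel of five Gram-negative and five Gram-positive bacterial strains. The MIC (µg/mL) was recorded for each strain.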

[2] = system: Escherichia coli; test: Minimum inhibitory concentration against Escherichia coli Vogel; procedure, shortened: as §1
[3] = system: Streptococcus pyogenes; test: Minimum inhibitory concentration against Streptococcus pyogenes C-203; procedure, shortened: as §1
[4] = system: Klebsiella pneumoniae; test: Minimum inhibitory concentration against Klebsiella pneumoniae MGH-2; procedure, shortened: as §1
[5] = system: Pseudomonas aeruginosa; test: Minimum inhibitory concentration against Pseudomonas aeruginosa UI-18; procedure, shortened: as §1
[6] = system: Streptococcus pneumoniae; test: Minimum inhibitory concentration against Streptococcus pneumoniae SV-1; procedure, shortened: as §1
[7] = system: Staphylococcus aureus; test: Minimum inhibitory concentration against Staphylococcus aureus UC-76; procedure, shortened: as §1
[8] = system: Providencia rettgeri; test: Minimum inhibitory concentration against Providencia rettgeri M-1771; procedure, shortened: as §1
[9] = system: Enterobacter cloacae; test: Minimum inhibitory concentration against […] MA-2646; procedure, shortened: as §1
[10] = system: Staphylococcus aureus; test: Minimum inhibitory concentration against Staphylococcus aureus H-228; procedure, shortened: as §1
[11] = Enterococcus faecalis, read-out: MIC
[12] = Escherichia coli, read-out: MIC
[13] = Streptococcus pyogenes, read-out: MIC
[14] = Klebsiella pneumoniae, read-out: MIC
[15] = Pseudomonas aeruginosa, read-out: MIC
[16] = Streptococcus pneumoniae, read-out: MIC
[17] = Staphylococcus aureus, read-out: MIC
[18] = Providencia rettgeri, read-out: MIC
[19] = Enterobacter cloacae, read-out: MIC

Structure (SMILES)	MIC [1, 11] [µg/mL]	MIC [2, 12] [µg/mL]	MIC [3, 13] [µg/mL]	MIC [4, 14] [µg/mL]	MIC [5, 15] [µg/mL]	MIC [6, 16] [µg/mL]	MIC [7, 17] [µg/mL]	MIC [8, 18] [µg/mL]	MIC [9, 19] [µg/mL]	MIC [10, 17] [µg/mL]	MIC [5] [µg/mL]	MIC [1] [µg/mL]	MIC [2] [µg/mL]	MIC [3] [µg/mL]	MIC [4] [µg/mL]	MIC [6] [µg/mL]	MIC [7] [µg/mL]	MIC [8] [µg/mL]	MIC [9] [µg/mL]	MIC [10] [µg/mL]
Nc1c(F)c(N2CC(N)C(c3ccccc3)C2)c(F)c2c1c(=O)c(C(=O)O)cn2C1CC1 (stereo not given)	0.05 (≈ 0.114 µM)	0.025 (≈ 0.0568 µM)	0.1 (≈ 0.227 µM)	0.05 (≈ 0.114 µM)	0.8 (≈ 1.82 µM)	0.05 (≈ 0.114 µM)	0.006 (≈ 0.0136 µM)	0.1 (≈ 0.227 µM)	0.025 (≈ 0.0568 µM)	0.013 (≈ 0.0295 µM)										
Nc1c(F)c(N2CC(N)C(c3ccc(F)cc3)C2)c(F)c2c1c(=O)c(C(=O)O)cn2C1CC1 (trans isomer)	0.1 (≈ 0.218 µM)	0.1 (≈ 0.218 µM)	0.1 (≈ 0.218 µM)	0.1 (≈ 0.218 µM)	1.6 (≈ 3.49 µM)	0.1 (≈ 0.218 µM)	0.013 (≈ 0.0284 µM)	0.2 (≈ 0.436 µM)	0.1 (≈ 0.218 µM)	0.025 (≈ 0.0545 µM)										
COc1ccccc1C1CN(c2nc3c(cc2F)c(=O)c(C(=O)O)cn3C2CC2)CC1N (cis isomer)					> 3.1							0.8 (≈ 1.82 µM)	0.8 (≈ 1.82 µM)	1.6 (≈ 3.65 µM)	1.6 (≈ 3.65 µM)	0.8 (≈ 1.82 µM)	0.2 (≈ 0.456 µM)	3.1 (≈ 7.07 µM)	0.8 (≈ 1.82 µM)	0.4 (≈ 0.912 µM)
Nc1c(F)c(N2CC(N)C(c3ccc(O)cc3)C2)c(F)c2c1c(=O)c(C(=O)O)cn2C1CC1 (trans isomer)	0.05 (≈ 0.11 µM)	0.05 (≈ 0.11 µM)	0.1 (≈ 0.219 µM)	0.05 (≈ 0.11 µM)	0.8 (≈ 1.75 µM)	0.05 (≈ 0.11 µM)	0.013 (≈ 0.0285 µM)	0.1 (≈ 0.219 µM)	0.05 (≈ 0.11 µM)	0.05 (≈ 0.11 µM)										
NCC1CN(c2c(F)c(N)c3c(=O)c(C(=O)O)cn(C4CC4)c3c2F)CC1c1ccc(N)cc1 (trans isomer)	0.025 (≈ 0.0532 µM)	0.1 (≈ 0.213 µM)	0.025 (≈ 0.0532 µM)	0.2 (≈ 0.426 µM)	0.8 (≈ 1.7 µM)	0.013 (≈ 0.0277 µM)	0.006 (≈ 0.0128 µM)	0.2 (≈ 0.426 µM)	0.1 (≈ 0.213 µM)	0.025 (≈ 0.0532 µM)										
NCc1cccc(C2CN(c3nc4c(cc3F)c(=O)c(C(=O)O)cn4C3CC3)CC2N)c1 (trans isomer)	0.8 (≈ 1.83 µM)	0.8 (≈ 1.83 µM)	0.2 (≈ 0.457 µM)	0.8 (≈ 1.83 µM)	3.1 (≈ 7.09 µM)	0.2 (≈ 0.457 µM)	0.4 (≈ 0.914 µM)	1.6 (≈ 3.66 µM)	0.8 (≈ 1.83 µM)	3.1 (≈ 7.09 µM)										
NCC1CN(c2c(F)cc3c(=O)c(C(=O)O)cn(C4CC4)c3c2F)CC1c1ccco1 (stereo not given)	0.013 (≈ 0.0303 µM)	0.05 (≈ 0.116 µM)	0.013 (≈ 0.0303 µM)	0.1 (≈ 0.233 µM)	0.4 (≈ 0.931 µM)	0.006 (≈ 0.014 µM)	0.003 (≈ 0.00699 µM)	0.1 (≈ 0.233 µM)	0.05 (≈ 0.116 µM)	0.025 (≈ 0.0582 µM)										
COC(=O)c1ccc(C2CN(c3nc4c(cc3F)c(=O)c(C(=O)O)cn4C3CC3)CC2N)cc1 (trans isomer)	0.4 (≈ 0.858 µM)	0.4 (≈ 0.858 µM)	0.8 (≈ 1.72 µM)	0.4 (≈ 0.858 µM)	3.1 (≈ 6.65 µM)	0.8 (≈ 1.72 µM)	0.1 (≈ 0.214 µM)	0.8 (≈ 1.72 µM)	0.4 (≈ 0.858 µM)	0.2 (≈ 0.429 µM)										
NCC1CN(c2c(F)c(N)c3c(=O)c(C(=O)O)cn(C4CC4)c3c2F)CC1c1ccccc1 (trans isomer)	0.013 (≈ 0.0286 µM)	0.025 (≈ 0.055 µM)	0.006 (≈ 0.0132 µM)	0.05 (≈ 0.11 µM)	0.8 (≈ 1.76 µM)	0.003 (≈ 0.0066 µM)	0.003 (≈ 0.0066 µM)	0.1 (≈ 0.22 µM)	0.05 (≈ 0.11 µM)	0.006 (≈ 0.0132 µM)										

More lines, main results first:

MIC [1, 11] [µg/mL]	MIC [2, 12] [µg/mL]	MIC [3, 13] [µg/mL]	MIC [4, 14] [µg/mL]	MIC [5, 15] [µg/mL]	MIC [6, 16] [µg/mL]	MIC [7, 17] [µg/mL]	MIC [8, 18] [µg/mL]	MIC [9, 19] [µg/mL]	MIC [10, 17] [µg/mL]	MIC [5] [µg/mL]	Structure (SMILES)	MIC [1] [µg/mL]	MIC [2] [µg/mL]	MIC [3] [µg/mL]	MIC [4] [µg/mL]	MIC [6] [µg/mL]	MIC [7] [µg/mL]	MIC [8] [µg/mL]	MIC [9] [µg/mL]	MIC [10] [µg/mL]
0.1 (≈ 0.229 µM)	0.2 (≈ 0.457 µM)	0.05 (≈ 0.114 µM)	0.4 (≈ 0.914 µM)	1.6 (≈ 3.66 µM)	0.05 (≈ 0.114 µM)	0.025 (≈ 0.0571 µM)	0.8 (≈ 1.83 µM)	0.2 (≈ 0.457 µM)	0.2 (≈ 0.457 µM)		NCC1CN(c2nc3c(cc2F)c(=O)c(C(=O)O)cn3C2CC2)CC1c1ccc(N)cc1 (cis isomer)									
0.1 (≈ 0.236 µM)	0.1 (≈ 0.236 µM)	0.2 (≈ 0.471 µM)	0.2 (≈ 0.471 µM)	1.6 (≈ 3.77 µM)	0.2 (≈ 0.471 µM)	0.1 (≈ 0.236 µM)	0.4 (≈ 0.942 µM)	0.1 (≈ 0.236 µM)	0.4 (≈ 0.942 µM)		NC1CN(c2nc3c(cc2F)c(=O)c(C(=O)O)cn3C2CC2)CC1c1ccc(O)cc1 (trans isomer)									
										1.6 (≈ 3.66 µM)	NCC1CN(c2nc3c(cc2F)c(=O)c(C(=O)O)cn3C2CC2)CC1c1ccc(N)cc1 (trans isomer)	0.1 (≈ 0.229 µM)	0.2 (≈ 0.457 µM)	0.05 (≈ 0.114 µM)	0.2 (≈ 0.457 µM)	0.05 (≈ 0.114 µM)	0.05 (≈ 0.114 µM)	0.4 (≈ 0.914 µM)	0.2 (≈ 0.457 µM)	0.4 (≈ 0.914 µM)
0.1 (≈ 0.202 µM)	0.1 (≈ 0.202 µM)	0.1 (≈ 0.202 µM)	0.2 (≈ 0.405 µM)	1.6 (≈ 3.24 µM)	0.1 (≈ 0.202 µM)	0.013 (≈ 0.0263 µM)	0.2 (≈ 0.405 µM)	0.2 (≈ 0.405 µM)	0.05 (≈ 0.101 µM)		NC1CN(c2c(F)cc3c(=O)c(C(=O)O)cn(C4CC4)c3c2F)CC1c1ccc(Cl)c(Cl)c1 (trans isomer)									
0.1 (≈ 0.269 µM)	0.05 (≈ 0.135 µM)	0.1 (≈ 0.269 µM)	0.05 (≈ 0.135 µM)	0.8 (≈ 2.15 µM)	0.1 (≈ 0.269 µM)	≤ 0.025	0.1 (≈ 0.269 µM)	0.1 (≈ 0.269 µM)	0.1 (≈ 0.269 µM)		NC1CN(c2cc3c(cc2F)c(=O)c(C(=O)O)cn3C2CC2)CC1C1CC1 (stereo not given)									
